Assay results taken from article PMC3767132 (Organic & biomolecular chemistry, 2012).
Like-named read-outs stand apart in the source and are kept apart here.

Key:
hMetAP1 = hMetAP1 (Homo sapiens, UniProt P53582); assay: human MetAP1 enzyme assay; format: biochemical; details: for b = bottom value in the dose-response curve, hMetAP1: noted only when above 15%
HUVEC [1] = assay: HUVEC proliferation assay using [3H]-thymidine incorporation; format: cell-based, human
hMetAP2 = hMetAP2 (Homo sapiens, UniProt P50579); assay: human MetAP2 enzyme assay; format: biochemical; details: for b = bottom value in the dose-response curve, hMetAP2: noted only when above 15%; for inhibition at 10 µM: read-out: inhibition of MetAP2 activity in HTS
SIRT1 = assay: Immunoblot of Ac-p53; format: cell-based, human; details: for Immunoblot Ac-p53: compound treated HUVEC lysates, 24 h, signal relative to DMSO = 1.0; for effect on the levels of Ac-p53: up to 10 μM, data not shown
Outline: (§1)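 HUVEC were exposed to test compound for 24 h, typically at 5 μM (some up to 10 μM), with DMSO as negative control. Lysates were immunoblotted for Met-14-3-3γ, 14-3-3γ, Ac-p53 and total p53. Band densities were taken as Met-14-3-3γ/14-3-3γ and Ac-p53/p53 per lane, relative to DMSO = 1.0. Ac-p53 was scored −(<2.0), +(2.0–7.0), ++(7.1–11.6), +++(>11.6).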

MetAP = assay: Immunoblot of Met-14-3-3γ; format: cell-based, human; details: for Immunoblot Met-14-3-3γ: compound treated HUVEC lysates, 24 h, signal relative to DMSO = 1.0; for effect on the levels of Met-14-3-3γ: up to 10 μM, HUVEC, data not shown
Outline: as §1

HUVEC [2] = assay: HUVEC cell-viability assay using calcein-AM; format: cell-based, human; details: for IC50: Homo sapiens, HUVEC, read-out: IC50 Calcein-AM HUVEC
HFF = HFF cell-viability assay using calcein-AM; format: cell-based, human; details: for IC50: Homo sapiens, HFF, read-out: IC50 Calcein-AM HFF
HeLa = HeLa proliferation assay, 3H-T uptake; format: cell-based; details: for IC50: Homo sapiens, HeLa, read-out: IC50 3H-T Uptake HeLa
Jurkat-T = assay: Jurkat T proliferation assay, 3H-T uptake; format: cell-based; details: for IC50: Homo sapiens, Jurkat, read-out: IC50 3H-T Uptake Jurkat-T
[3] = Homo sapiens, HUVEC, read-out: IC50 HUVEC
[4] = read-out: IC50 hMetAP1, enzyme assay, 10 μM Co2+
[5] = read-out: IC50 hMetAP2, enzyme assay, 10 μM Mn2+
[6] = read-out: IC50 HUVEC, proliferation, 3H-T uptake
[7] = IC50 hMetAP1, enzyme assay, 10 μM Co2+
[8] = Homo sapiens, HUVEC, read-out: IC50 HUVEC, proliferation, 3H-T uptake

Sequence of hMetAP2 (P50579 whole entry): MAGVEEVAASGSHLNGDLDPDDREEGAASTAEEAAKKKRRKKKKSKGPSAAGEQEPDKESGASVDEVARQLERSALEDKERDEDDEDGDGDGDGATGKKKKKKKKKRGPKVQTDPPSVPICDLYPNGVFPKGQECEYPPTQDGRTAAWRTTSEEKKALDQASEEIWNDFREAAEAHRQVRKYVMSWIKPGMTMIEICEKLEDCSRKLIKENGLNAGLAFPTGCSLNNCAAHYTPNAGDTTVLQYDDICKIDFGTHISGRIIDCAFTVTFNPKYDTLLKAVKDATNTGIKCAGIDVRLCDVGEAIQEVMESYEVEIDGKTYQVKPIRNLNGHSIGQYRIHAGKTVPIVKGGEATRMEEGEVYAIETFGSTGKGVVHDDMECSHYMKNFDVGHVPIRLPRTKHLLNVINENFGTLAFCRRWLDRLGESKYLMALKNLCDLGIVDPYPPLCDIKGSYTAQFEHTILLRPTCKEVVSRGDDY

Row | Structure (SMILES) | IC50 (hMetAP1; [4]) [µM] | IC50 (hMetAP2; [5]) [µM] | IC50 (hMetAP1; [7]) [µM] | IC50 (hMetAP2) [µM] | IC50 (HUVEC [1]; [3]) [µM] | IC50 (HUVEC [1]; [6]) [µM] | other results
1 | Oc1cccc2cccnc12 [Entry 1, 8-hydroxyquinoline] | – | – | – | – | 6.21 ± 1.1 | – | IC50 (hMetAP1; IC50 hMetAP1): > 15 µM
2 | Cc1ccc2cccc(O)c2n1 [Entry 2] | > 15 | > 15 | – | – | – | 2.7 ± 0.61 | –
3 | N#Cc1ccc2cccc(O)c2n1 [Entry 3] | > 15 | > 15 | – | – | – | > 50 | –
4 | Oc1ccc(Cl)c2cccnc12 [Entry 4, Cloxyquin, reference compound] | – | – | – | – | 1.41 ± 0.1 | – | –
5 | Oc1c(I)cc(Cl)c2cccnc12 [Entry 7, Clioquinol, reference compound] | – | – | > 15 | 2.39 ± 0.31 | 2.42 ± 0.5 | – | IC50 (hMetAP1; IC50 MetAP1 with Co2+, Co2+ metalloform, data not shown): > 50 µM
6 | Oc1c(Br)cc(Cl)c2cccnc12 [Entry 8] | > 15 | > 15 | – | – | – | 2.21 ± 0.6 | –
7 | Oc1c(CN2CCOCC2)ccc2cccnc12 [Entry 12] | > 50 | > 15 | – | – | – | > 20 | –
8 | COc1ccc(N2CCN(Cc3cc(Cl)c4cccnc4c3O)CC2)cc1 [Entry 17, 5-Chloro-7-((4-(4-methoxyphenyl)piperazin-1-yl)methyl)-quinolin-8-ol] | – | – | > 15 | > 15 | 1.46 ± 0.33 | – | level of Ac-p53 compared to DMSO treated cells (SIRT1; 10 μM, HUVEC): did increase; Immunoblot Ac-p53 (SIRT1): + (+, 2.0–7.0); Immunoblot Met-14-3-3γ (MetAP): − (−, >1.5)
9 | Oc1c(C(c2ccccc2)N2CCOCC2)cc(Cl)c2cccnc12 (centres unmarked) [Entry 18, 5-Chloro-7-(morpholino(phenyl)methyl)quinolin-8-ol] | – | – | 14 | – | 1.92 ± 0.6 | – | IC50 (HUVEC [2]): 3.55 ± 0.9 µM; b = bottom value of the curve, Calcein-AM HFF (HFF): 18%; IC50 (HFF): 3.66 ± 0.7 µM
10 | Oc1c(C(Nc2nccs2)c2ccco2)cc(Cl)c2cccnc12 (centres unmarked) [Entry 19, 5-Chloro-7-(furan-2-yl(thiazole-2-ylamino)methyl)quinolin-8-ol] | – | – | > 50 | 2.75 ± 0.4 | 2.53 ± 0.13 | – | –
11 | O=C(NCCCl)Oc1c(Cl)cc(Cl)c2cccnc12 [Entry 21, 5,7-Dichloroquinolin-8-yl 2-chloroethylcarbamate] | – | – | > 15 | – | – | – | IC50 (HUVEC [1]; [8]): 2.62 ± 0.5 µM
12 | O=C(Nc1ccccc1)Oc1ccc(Cl)c2cccnc12 [Entry 22, 5-chloroquinolin-8-yl phenylcarbamate] | – | – | > 15 | 5.26 ± 0.6 | – | 1.21 ± 0.51 | b = bottom value in the dose-response curve, hMetAP2 (hMetAP2): 24%; inhibition at 10 µM (hMetAP2): > 90%; IC50 (HUVEC [1]; [8]): 1.2 µM
13 | O=C(Nc1cc(F)cc(F)c1)Oc1ccc(Cl)c2cccnc12 [Entry 23, 5-Chloroquinolin-8-yl 3,5-difluorophenylcarbamate] | – | – | > 15 | > 15 | – | – | IC50 (HUVEC [1]; [8]): 2.2 ± 0.1 µM
14 | O=C(Nc1ccc(F)cc1)Oc1c(Cl)cc(Cl)c2cccnc12 [Entry 25, 5,7-Dichloroquinolin-8-yl 4-fluorophenylcarbamate] | – | – | > 15 | > 15 | – | – | IC50 (HUVEC [1]; [8]): 3.58 ± 0.9 µM
15 | CCOP(=O)(OCC)Oc1ccc(Cl)c2cccnc12 [Entry 26, 5-chloroquinolin-8-yl diethyl phosphate] | – | – | > 15 | > 15 | > 50 | – | –
16 | C=CCOc1c(Cl)cc(Cl)c2cccnc12 [Entry 28, 8-(Allyloxy)-5,7-dichloroquinoline] | – | – | > 15 | > 15 | 2.32 ± 0.23 | – | –
17 | C=CCOc1cccc2ccc(C#N)nc12 [Entry 30, 8-(Allyloxy)quinoline-2-carbonitrile] | – | – | > 15 | > 15 | > 50 | – | –
18 | Nc1cccc2cccnc12 [Entry 31, 8-aminoquinoline] | – | – | > 15 | > 15 | – | – | IC50 (HUVEC [1]; [8]): > 50 µM
19 | Cc1ccc(S(=O)(=O)Nc2cccc3cccnc23)cc1 [Entry 32, 8-quinolinyl p-toluenesulfonamide] | – | – | 6.97 ± 0.25 | > 15 | 0.308 ± 0.04 | – | b = bottom value in the dose-response curve, hMetAP1 (hMetAP1): 21%; IC50 (HeLa): 1.12 ± 0.2 µM; IC50 (Jurkat-T): 0.79 ± 0.08 µM; IC50 (HUVEC [2]): 1.47 ± 0.2 µM; b = bottom value of the curve, Calcein-AM HFF (HFF): 21%; IC50 (HFF): 0.909 ± 0.12 µM; Immunoblot Ac-p53 (SIRT1): − (−, <2.0); effect on the levels of Ac-p53 (SIRT1; HUVEC): no effect; Immunoblot Met-14-3-3γ (MetAP): − (−, >1.5); effect on the levels of Met-14-3-3γ (MetAP): no effect
20 | Cc1ccc2c([N+](=O)[O-])cc([N+](=O)[O-])c(O)c2n1 [Entry 43] | 17.3 ± 1.7 | > 15 | – | – | – | 15.7 ± 1.3 | –
21 | O=[N+]([O-])c1cc(Cl)c2cccnc2c1O [Entry 44] | > 15 | > 15 | – | – | – | 7.73 ± 0.77 | –
22 | CC(C)(C)C(=O)Oc1ccc([N+](=O)[O-])c2cccnc12 [Entry 46, 5-nitroquinolin-8-yl pivalate] | – | – | > 15 | 0.434 ± 0.1 | – | – | Immunoblot Ac-p53 (SIRT1): ++ (++, 7.1–11.6); Immunoblot Met-14-3-3γ (MetAP): + (+, ≥1.5)
23 | NC(=O)COc1ccc([N+](=O)[O-])c2cccnc12 [Entry 50, 2-(5-nitroquinolin-8-yloxy)acetamide] | – | – | > 15 | 1.06 ± 0.5 | 6.3 ± 1.4 | – | –

Second part, led by results:

Row | IC50 (hMetAP1; [4]) [µM] | IC50 (hMetAP2; [5]) [µM] | IC50 (hMetAP1; [7]) [µM] | IC50 (hMetAP2) [µM] | Structure (SMILES) | IC50 (HUVEC [1]; [3]) [µM] | IC50 (HUVEC [1]; [6]) [µM] | other results
24 | – | > 15 | – | – | O=S(=O)(O)c1ccc(O)c2ncccc12 [Entry 6] | – | > 50 | –
25 | > 15 | > 15 | – | – | Oc1c(Cl)cc(Cl)c2cccnc12 [Entry 9] | – | 3.64 ± 0.53 | –
26 | > 15 | > 15 | – | – | Oc1c(Br)cc(Br)c2cccnc12 [Entry 10] | – | 2.53 ± 0.71 | –
27 | > 15 | > 15 | – | – | Oc1c(I)cc(I)c2cccnc12 [Entry 11] | – | 2.62 ± 0.08 | –
28 | – | – | > 15 | > 50 | C=CCOc1ccc(Cl)c2cccnc12 [Entry 27, 5-chloro-8-allyloxyquinoline] | > 50 | – | inhibition at 10 µM (hMetAP2): > 90%
29 | > 15 | > 15 | – | – | OCCOc1ccc(Cl)c2cccnc12 [Entry 29] | – | 2.4 ± 0.3 | –
30 | – | – | 8.92 ± 1.2 | 11.9 | Nc1ccc(O)c2ncccc12 [Entry 34, 5-aminoquinolin-8-ol] | 0.218 ± 0.04 | – | b = bottom value in the dose-response curve, hMetAP2 (hMetAP2): 26%; more potent against HUVEC than HeLa (HeLa; 3H-T uptake): about 8 times; IC50 (HeLa): 2.36 ± 0.5 µM; more potent against HUVEC than Jurkat T (Jurkat-T; 3H-T uptake): about 8 times; IC50 (Jurkat-T): 1.28 ± 0.3 µM; b = bottom value of the curve, Calcein-AM HUVEC (HUVEC [2]): 19%; IC50 (HUVEC [2]): 1.84 µM; b = bottom value of the curve, Calcein-AM HFF (HFF): 38%; IC50 (HFF): 37.3 ± 2.1 µM; selectivity for HUVEC inhibition than HFF (HFF; calcein-AM): ~30 times; Immunoblot Ac-p53 (SIRT1): − (−, <2.0); effect on the levels of Ac-p53 (SIRT1; HUVEC): no effect; Immunoblot Met-14-3-3γ (MetAP): − (−, >1.5); effect on the levels of Met-14-3-3γ (MetAP): no effect
31 | – | – | 7.21 ± 1.3 | 20.1 | CCN(CC)c1ccc(O)c2ncccc12 [Entry 35, 5-(N,N-Diethyl)amino-8-hydroxyquinoline] | 0.329 ± 0.17 | – | b = bottom value in the dose-response curve, hMetAP1 (hMetAP1): 29%; b = bottom value in the dose-response curve, hMetAP2 (hMetAP2): 25%
32 | – | – | > 40 | > 40 | CCCCCCN(CCCCCC)c1ccc(O)c2ncccc12 [Entry 36, 5-(N,N-Di-n-hexyl)amino-8-hydroxyquinoline] | 0.789 ± 0.21 | – | –
33 | – | – | 1.46 ± 0.3 | > 40 | COc1ccc(CN(Cc2ccc(OC)cc2)c2ccc(O)c3ncccc23)cc1 [Entry 37, 5-(N,N-Di[(4-methoxy)benzyl])amino-8-hydroxyquinoline] | 0.551 ± 0.08 | – | b = bottom value in the dose-response curve, hMetAP1 (hMetAP1): 32%
34 | > 40 | > 40 | – | – | CC(=O)Nc1ccc(O)c2ncccc12 [Entry 38] | – | 10.2 ± 1.1 | b = bottom value in the dose-response curve, HUVEC (HUVEC [1]; 3H-T uptake, noted only when above 15%): 28%
35 | – | – | > 40 | > 40 | CCCCCC(=O)Nc1ccc(O)c2ncccc12 [Entry 39, N-(8-Hydroxyquinolin-5-yl)hexanamide] | 8.45 ± 0.91 | – | –
36 | – | – | > 40 | > 40 | CC(C)S(=O)(=O)Nc1ccc(O)c2ncccc12 [Entry 41, N-(8-Hydroxyquinolin-5-yl)propane-2-sulfonamide] | 12.9 ± 0.13 | – | –
37 | – | – | > 40 | > 40 | O=C(Nc1ccc(O)c2ncccc12)N1CCOCC1 [Entry 42, N-(8-Hydroxyquinolin-5-yl)morpholine-4-carboxamide] | 1.88 ± 0.3 | – | –
38 | > 40 | > 15 | – | – | Nc1cc(Cl)c2cccnc2c1O [Entry 45] | – | 0.273 ± 0.07 | Immunoblot Ac-p53 (SIRT1): − (−, <2.0); effect on the levels of Ac-p53 (SIRT1; HUVEC): no effect; Immunoblot Met-14-3-3γ (MetAP): − (−, >1.5); effect on the levels of Met-14-3-3γ (MetAP): no effect
39 | – | – | > 15 | > 15 | CCOC(=O)COc1ccc([N+](=O)[O-])c2cccnc12 [Entry 49, ethyl 2-(5-nitroquinolin-8-yloxy)acetate] | 7.3 ± 0.81 | – | –
